Tests used:
[1] = tested on: DR5; assay: Western blot of DR5 protein expression; format: cell-based, human; conditions: MDA-MB-231-GFP cells; for DR5 protein expression: 5 days
[2] = tested on: MDA-MB-231-GFP human breast cancer cells; assay: Colony formation assay; format: cell-based; conditions: for Effect on colony formation: MDA-MB-231-GFP cells, 10 days, 10–40 μM range tested; for IC50: Homo sapiens, 240 h, read-out: IC50 for inhibition of colony formation
Outline: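 MDA-MB-231-GFP cells were seeded at 1000 per 100 mm plate in 2% FBS medium and grown 3 days to form small colonies. They were then treated 10 days with test compound at 10–40 μM (positive control 5–15 μM) or DMSO/ethanol (1:4) vehicle. Colonies were methanol-fixed, stained with 0.1% methylene blue and counted by image analysis. Survival (%) = colonies treated/control × 100. IC50 came from survival curves; mean ± SD, ≥2 experiments.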

[3] = tested on: MDA-MB-231-GFP tumor tissue; assay: Tumor immunohistochemistry: Ki-67 proliferation; format: in vivo, Nu/Nu female BALB/c mice; conditions: tumor tissue from 5 mice/group, 500 mg/kg diet
Outline: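 Female Nu/Nu BALB/c mice (6 weeks) received 2 × 10^6 MDA-MB-231-GFP cells s.c. (inguinal) in 50% matrigel. At ~25 mm3 they were randomised (10/group) to tocopherol-stripped AIN-76A diet with 33 IU all-rac-α-tocopherol acetate/kg, ± test form at 500 mg/kg, for 24 days. Formalin-fixed tumours were cut into 5 μm sections and stained for Ki-67. Positive cells were counted in 5 fields (400×) per tumour, 5 mice/group; Mann-Whitney test.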

[4] = tested on: human MDA-MB-231 breast cancer cells; conditions: supplemented in the diet, MDA-MB-231 cells; cited from earlier work
[5] = tested on: Survivin; assay: Western blot of Survivin protein expression; format: cell-based, human; conditions: MDA-MB-231-GFP cells; for Survivin protein expression: 5 days
Outline: (§1)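 Whole-cell extracts came from the same 5-day-treated MDA-MB-231-GFP samples (2% FBS) used for annexin V analysis. Blots were incubated overnight at 4°C with primary antibody in 0.1% BSA/TBST against PARP (cleavage), Survivin, DR5 or GAPDH. After TBST washes they were probed with HRP-conjugated secondary antibody.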

[6] = tested on: MDA-MB-231-GFP tumor tissue; assay: Tumor immunohistochemistry: TUNEL apoptosis; format: in vivo, Nu/Nu female BALB/c mice; conditions: tumor tissue from 5 mice/group, 500 mg/kg diet
Outline: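 Xenografts came from female Nu/Nu BALB/c mice carrying s.c. MDA-MB-231-GFP tumours in matrigel. From ~25 mm3, mice were fed for 24 days a tocopherol-stripped AIN-76A basal diet (33 IU all-rac-α-tocopherol acetate/kg) with or without 500 mg/kg test vitamin E form. TUNEL (ApopTag) staining was done on deparaffinised 5 μm sections of formalin-fixed tumours. Brown nuclei were scored in 15 fields (400×) per tumour, 5 mice/group; Mann-Whitney test.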

[7] = tested on: MDA-MB-231-GFP human breast cancer cells; assay: Visible lung metastases counted at sacrifice; format: in vivo, Nu/Nu female BALB/c mice; conditions: 500 mg/kg diet each, control 70%
[8] = tested on: PARP; assay: Western blot of PARP cleavage; format: cell-based, human; conditions: MDA-MB-231-GFP cells; for PARP cleavage: 5 days
Outline: as §1

[9] = tested on: BALB/c 66cl-4-GFP mouse mammary cancer cells; conditions: formulated in liposomes, oral gavage, BALB/c 66cl-4-GFP cells; cited from earlier work
[10] = tested on: MDA-MB-231-GFP human breast cancer cells; assay: Annexin V-PE apoptosis assay; format: cell-based; conditions: MDA-MB-231-GFP cells; for Induction of apoptosis (annexin V-PE positive cells): 5 day treatments

Row | IC50 [2] | SMILES | DR5 protein expression [1] | Effect on colony formation [2] | Decrease of Ki-67 positive cells in tumor in comparison to control group [3] | Tumor burden in xenograft model [4] | Survivin protein expression [5] | Increase of TUNEL positive cells in tumor in comparison to control group [6] | Incidence of visible lung metastases [7] | PARP cleavage [8] | Tumor growth in syngeneic mouse model [9] | Induction of apoptosis (annexin V-PE positive cells) [10] | Effect of αT co-treatment on γT- and α-TEA-induced upregulation of DR5 [1] | Effect of αT co-treatment on γT- and α-TEA-induced downregulation of Survivin [5] | Block of α-TEA-induced apoptosis by αT ([10]; 10 μM αT plus 10 μM α-TEA, 5 days) | Block of γT-induced apoptosis by αT ([10]; 10 μM αT plus 40 μM γT, 5 days) | Effect of αT co-treatment on γT- and α-TEA-induced cleavage of PARP [8]
1 |  | Cc1c(C)c2c(c(C)c1O)CCC(C)(CCCC(C)CCCC(C)CCCC(C)C)O2 (racemic) [all-rac-αT, all-racemic-α-tocopherol] | induced an increase in DR5 protein expression | no inhibitory effect | 23% | reduced tumor burden | did not downregulate Survivin | 2.1 fold | 30% | did not cause cleavage of PARP | suppressed tumor growth |  |  |  |  |  | 
2 | 4.8 µM | Cc1c(C)c2c(c(C)c1OCC(=O)O)CC[C@@](C)(CCC[C@H](C)CCC[C@H](C)CCCC(C)C)O2 [α-TEA, RRR-α-tocopherol ether-linked acetic acid analog] | upregulation of pro-apoptotic death receptor DR5 |  | 39% |  | downregulation of anti-apoptotic Survivin | 2.1 fold | 30% | PARP cleavage | suppressed tumor growth | induced dose-dependent apoptosis |  |  |  |  | 
3 |  | Cc1c(C)c2c(c(C)c1O)CC[C@@](C)(CCC[C@H](C)CCC[C@H](C)CCCC(C)C)O2 [αT, RRR-α-tocopherol] | induced an increase in DR5 protein expression | no inhibitory effect | but not αT or αT + γT groups |  | did not downregulate Survivin | but not in the αT or αT + γT groups | 60% | did not cause cleavage of PARP |  |  | blocked | blocked | 70% | 60% | blocked
4 | 11.8 µM | Cc1c(O)cc2c(c1C)O[C@](C)(CCC[C@H](C)CCC[C@H](C)CCCC(C)C)CC2 [γT, RRR-γ-tocopherol] | upregulation of pro-apoptotic death receptor DR5 |  | no significant difference |  | downregulation of anti-apoptotic Survivin | 1.9 fold | 30% | PARP cleavage | suppressed tumor growth | induced dose-dependent apoptosis |  |  |  |  | 

— PMC3008344 (Molecular nutrition & food research, 2009)
